# Assay results published in ChEMBL document CHEMBL6134795, “Mannich reaction mediated derivatization of chromones and their biological evaluations as putative multipotent ligands for the treatment of Alzheimer's disease” (RSC Med Chem, 2024).
# pIC50: −log10 of the molar value. Active and inactive are the calls of the source. No cut-off for these calls is given here.
# Key:
# Acetylcholinesterase [1] = target: T1, Acetylcholinesterase (Homo sapiens, UniProt P22303); experiment: Reversible inhibition of AChE (unknown origin) assessed as residual activity at 10 times IC50 incubated for 30 mins by dilution method relative to control
# T1 sequence (P22303 whole entry): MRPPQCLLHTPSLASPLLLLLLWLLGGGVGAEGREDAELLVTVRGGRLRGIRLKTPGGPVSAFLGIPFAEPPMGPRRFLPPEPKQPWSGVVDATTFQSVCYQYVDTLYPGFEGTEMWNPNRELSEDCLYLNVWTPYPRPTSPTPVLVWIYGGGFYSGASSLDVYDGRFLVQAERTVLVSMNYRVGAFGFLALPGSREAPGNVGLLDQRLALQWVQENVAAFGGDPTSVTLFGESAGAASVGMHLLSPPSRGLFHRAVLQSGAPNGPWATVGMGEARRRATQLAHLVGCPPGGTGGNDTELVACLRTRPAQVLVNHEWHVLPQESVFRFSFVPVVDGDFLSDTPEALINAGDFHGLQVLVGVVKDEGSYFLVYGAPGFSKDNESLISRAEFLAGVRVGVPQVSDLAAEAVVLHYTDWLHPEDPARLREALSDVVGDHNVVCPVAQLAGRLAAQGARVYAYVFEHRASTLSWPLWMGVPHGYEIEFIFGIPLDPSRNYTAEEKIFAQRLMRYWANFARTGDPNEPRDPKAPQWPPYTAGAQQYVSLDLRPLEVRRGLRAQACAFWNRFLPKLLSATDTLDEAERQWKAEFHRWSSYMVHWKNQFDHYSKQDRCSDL
# How it was run: (§1)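 Samples then diluted 100-fold with substrate, giving final inhibitor levels of 0.1× and 1× IC50. Recovered activity measured relative to control; triplicate.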
# [2] = target: Amyloid-beta precursor protein (Homo sapiens) (UniProt P05067); experiment: Inhibition of self-induced amyloid beta (1 to 42 residues) (unknown origin) aggregation at 20 uM incubated at 24 hrs by fluorimetry-based thioflavin T assay
# Amyloid-beta precursor protein (Homo sapiens), sequence (P05067 whole entry, the tested form may be a part): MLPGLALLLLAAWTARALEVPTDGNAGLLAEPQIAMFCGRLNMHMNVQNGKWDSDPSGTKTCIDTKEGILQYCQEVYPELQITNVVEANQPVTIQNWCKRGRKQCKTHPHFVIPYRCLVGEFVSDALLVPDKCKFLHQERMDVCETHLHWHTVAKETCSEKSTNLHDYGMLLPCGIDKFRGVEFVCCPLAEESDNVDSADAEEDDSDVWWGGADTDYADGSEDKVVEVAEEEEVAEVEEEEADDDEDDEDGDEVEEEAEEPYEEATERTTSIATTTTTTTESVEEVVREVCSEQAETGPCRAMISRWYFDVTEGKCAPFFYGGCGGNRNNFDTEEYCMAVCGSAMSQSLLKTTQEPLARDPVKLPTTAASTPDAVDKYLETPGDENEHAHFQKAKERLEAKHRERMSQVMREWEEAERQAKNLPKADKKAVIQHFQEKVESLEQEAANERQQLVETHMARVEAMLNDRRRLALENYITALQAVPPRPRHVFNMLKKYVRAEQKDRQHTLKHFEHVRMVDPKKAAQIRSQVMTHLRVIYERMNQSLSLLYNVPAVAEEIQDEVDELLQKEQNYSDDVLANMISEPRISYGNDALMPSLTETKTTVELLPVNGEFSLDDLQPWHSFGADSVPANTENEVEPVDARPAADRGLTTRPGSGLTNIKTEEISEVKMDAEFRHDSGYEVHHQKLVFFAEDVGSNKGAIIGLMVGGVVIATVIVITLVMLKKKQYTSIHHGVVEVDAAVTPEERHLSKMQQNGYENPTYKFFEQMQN
# How it was run: (§2)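 Aβ1-42 pretreated with HFIP (1 mg mL−1) and dried, then incubated with compound (20 μM) at 37 °C for 24 h; an aliquot transferred and incubated further to 48 h. Glycine–NaOH buffer pH 8.0 with 5 μM ThT added; fluorescence read at 440–485 nm. % inhibition calculated against the Aβ-only control taken as 0%.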
# SH-SY5Y [3] = experiment: Inhibition of ROS production in human SH-SY5Y cells assessed as intracellular ROS level at 1 uM incubated for 24 hrs by DCF-DA staining based fluorescence analysis relative to control; format: functional
# How it was run: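 Cultured SH-SY5Y cells exposed to compound (1, 5, 25 μM) for 24 h; intracellular ROS detected with DCF-DA, which is converted to fluorescent 2,7-DCF, read at ex 478/em 518 nm. Inhibition is expressed relative to control. Mean ± SD of triplicate or more independent experiments.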
# Acetylcholinesterase [4] = target: T1, Acetylcholinesterase; experiment: Reversible inhibition of AChE (unknown origin) assessed as residual activity at 1 times IC50 incubated for 30 mins by dilution method relative to control; how it was run: as §1
# [5] = target: Amyloid-beta precursor protein (Homo sapiens) (UniProt P05067); experiment: Inhibition of self-induced amyloid beta (1 to 42 residues) (unknown origin) aggregation at 20 uM incubated at 48 hrs by fluorimetry-based thioflavin T assay; how it was run: as §2
# [6] = target: Amyloid-beta precursor protein (Homo sapiens) (UniProt P05067); experiment: Inhibition of self-induced amyloid beta (1 to 42 residues) (unknown origin) aggregation assessed as reduction in fibrils formation measured after 72 hrs by FE-SEM analysis
# How it was run: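 HFIP-pretreated Aβ1-42 incubated with or without inhibitor for 72 h; samples placed on carbon-coated copper grids, dried 1 h at 37 °C, imaged by FE-SEM. Glycine–NaOH buffer served as blank and Aβ alone as control.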
# Cholinesterase = Cholinesterase (Homo sapiens, UniProt P06276); experiment: Inhibition of recombinant BuChE (unknown origin) using BTCI as substrate preincubated for 30 mins followed by substrate addition by TECAN multiplate reader analysis
# Cholinesterase, sequence (P06276 whole entry): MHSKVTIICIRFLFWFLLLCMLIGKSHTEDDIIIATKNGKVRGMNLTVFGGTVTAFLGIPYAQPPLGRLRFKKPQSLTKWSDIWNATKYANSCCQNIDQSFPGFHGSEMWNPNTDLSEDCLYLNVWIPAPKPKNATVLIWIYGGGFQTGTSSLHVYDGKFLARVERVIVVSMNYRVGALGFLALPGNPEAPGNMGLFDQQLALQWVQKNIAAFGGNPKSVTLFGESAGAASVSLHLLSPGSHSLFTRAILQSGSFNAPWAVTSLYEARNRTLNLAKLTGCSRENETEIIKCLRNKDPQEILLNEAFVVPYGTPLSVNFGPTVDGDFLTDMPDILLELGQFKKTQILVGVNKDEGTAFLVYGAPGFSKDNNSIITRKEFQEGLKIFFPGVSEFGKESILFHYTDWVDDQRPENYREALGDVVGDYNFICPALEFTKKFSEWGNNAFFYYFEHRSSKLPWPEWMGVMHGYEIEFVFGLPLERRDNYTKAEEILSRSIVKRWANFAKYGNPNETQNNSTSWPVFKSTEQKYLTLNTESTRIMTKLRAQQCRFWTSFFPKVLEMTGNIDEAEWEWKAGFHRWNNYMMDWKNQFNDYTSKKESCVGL
# How it was run: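 Ellman method as for AChE, using butyrylcholinesterase with BTCI as substrate. Enzyme and compound preincubated 30 min at 37 °C in a CO2 incubator, then DTNB and BTCI added; absorbance read at 417 nm. Screening at 20 μM as % inhibition; IC50 for compounds exceeding 50% inhibition at 20 μM. Triplicate.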
# SH-SY5Y [7] = experiment: Cytotoxicity against human SH-SY5Y cells assessed as cell viability at 1 uM by MTT assay relative to control; format: functional; conditions: read-out: Activity
# How it was run: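 SH-SY5Y cells (DMEM/F-12 with 10% FBS, 1% horse serum, 1% penicillin) preincubated 24 h with compound at 1, 5 or 25 μM; MTT converted to formazan, solubilised in DMSO, absorbance read at 595 nm; viability expressed as percentage of untreated control.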
# Acetylcholinesterase [8] = target: T1, Acetylcholinesterase; experiment: Mixed type inhibition of AChE (unknown origin) by Lineweaver-Burk plot analysis
# How it was run: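 Ellman-based AChE kinetics run at several substrate concentrations and several final inhibitor concentrations. Mode of inhibition assigned from double-reciprocal Lineweaver–Burk plots.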
# [9] = target: T2, Amine oxidase [flavin-containing] B (Homo sapiens, UniProt P27338); experiment: Inhibition of recombinant MAO-B (unknown origin) at 20 uM preincubated for 30 mins followed substrate addition by Amplex Red reagent based fluorescence analysis relative to control
# T2 sequence (P27338 whole entry): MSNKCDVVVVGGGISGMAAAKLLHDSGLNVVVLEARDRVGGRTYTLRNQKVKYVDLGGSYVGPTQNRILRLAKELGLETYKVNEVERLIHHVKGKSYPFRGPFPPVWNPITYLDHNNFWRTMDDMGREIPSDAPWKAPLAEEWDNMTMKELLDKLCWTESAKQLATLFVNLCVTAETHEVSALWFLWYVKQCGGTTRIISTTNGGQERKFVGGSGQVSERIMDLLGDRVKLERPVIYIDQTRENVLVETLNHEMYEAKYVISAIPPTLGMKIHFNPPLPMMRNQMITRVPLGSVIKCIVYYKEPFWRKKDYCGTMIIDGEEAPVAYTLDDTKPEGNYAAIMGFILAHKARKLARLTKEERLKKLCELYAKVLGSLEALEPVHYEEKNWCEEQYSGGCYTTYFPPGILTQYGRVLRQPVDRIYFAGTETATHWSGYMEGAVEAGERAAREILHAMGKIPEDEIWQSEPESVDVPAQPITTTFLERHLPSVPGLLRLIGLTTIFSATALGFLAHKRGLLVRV
# How it was run: (§3)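 Recombinant MAO enzyme preincubated with compound 30 min at 37 °C; substrate, HRP and Amplex Red working solution then added; H2O2 formation read at 37 °C by fluorescence, ex 545/em 590 nm. Screening at 20 μM as % inhibition versus control; IC50 only for compounds above 50% inhibition at 20 μM; triplicate (n = 3).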
# [10] = target: T3, Amine oxidase [flavin-containing] A (Homo sapiens, UniProt P21397); experiment: Inhibition of recombinant MAO-A (unknown origin) at 20 uM preincubated for 30 mins followed substrate addition by Amplex Red reagent based fluorescence analysis relative to control; how it was run: as §3
# T3 sequence (P21397 whole entry): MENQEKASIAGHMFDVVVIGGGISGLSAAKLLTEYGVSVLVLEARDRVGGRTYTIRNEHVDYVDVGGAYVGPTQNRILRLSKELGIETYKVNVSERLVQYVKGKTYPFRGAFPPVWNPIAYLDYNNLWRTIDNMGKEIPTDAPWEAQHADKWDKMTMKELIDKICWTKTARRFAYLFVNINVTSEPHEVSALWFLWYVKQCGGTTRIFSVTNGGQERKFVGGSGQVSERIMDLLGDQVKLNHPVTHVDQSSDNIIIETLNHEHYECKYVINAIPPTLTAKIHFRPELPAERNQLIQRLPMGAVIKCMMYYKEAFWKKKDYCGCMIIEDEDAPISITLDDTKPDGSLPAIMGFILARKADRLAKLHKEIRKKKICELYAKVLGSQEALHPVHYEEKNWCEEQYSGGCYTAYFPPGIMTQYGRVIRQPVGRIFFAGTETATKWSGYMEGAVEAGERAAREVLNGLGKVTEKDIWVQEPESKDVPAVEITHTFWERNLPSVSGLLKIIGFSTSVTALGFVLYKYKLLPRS
structure (smiles),measurement,setting,value
C#CCCCOc1ccc(-c2cc(=O)c3ccccc3o2)cc1CN1CCCCC1,Activity,Acetylcholinesterase [1],28.9%
same,inhibition,[2],22.1%
same,inhibition at 1 µM,SH-SY5Y [3],65.7%
same,Activity,Acetylcholinesterase [4],44.9%
same,inhibition,[5],32.2%
same,inhibition,[6],Active
same,pIC50,Cholinesterase,4.96
same,viability at 1 µM,SH-SY5Y [7],99.6%
same,inhibition,Acetylcholinesterase [8],Active
same,inhibition at 20 µM,[9],61.2%
same,inhibition at 20 µM,[10],0.23%
